# From ChEMBL document CHEMBL4680373, “Evaluation of 5-(Trifluoromethyl)-1,2,4-oxadiazole-Based Class IIa HDAC Inhibitors for Huntington's Disease” (ACS Med Chem Lett, 2021)
# pIC50: −log10 of the molar value.
# Columns and labels:
# Histone deacetylase 4 [1] = target: T1, Histone deacetylase 4 (Homo sapiens, UniProt P56524); assay: Inhibition of Class 2A HDAC4 in human Jurkat E6.1 cells using Boc-Lys-(TFA)-AMC as substrate by fluorogenic assay; format: cell-based
# Procedure, shortened: (§1)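 Whole-cell assay in Jurkat E6.1 cells with artificial fluorogenic substrates: Boc-Lys-(TFA)-AMC for class IIa/HDAC8 activity, which in this line is mostly HDAC4, and Boc-Lys-(Ac)-AMC for class I/IIb activity. IC50 given as the geometric mean of three experiments.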
# Histone deacetylase 4 [2] = target: T1, Histone deacetylase 4; assay: Inhibition of HDAC4 (unknown origin) using Boc Lys(TFA) as substrate by fluorogenic assay
# Procedure, shortened: (§2)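 Biochemical HDAC isoform assay with the artificial fluorogenic substrate Boc-Lys-(TFA)-AMC, which is specific to class IIa enzymes and HDAC8. IC50 taken as the geometric mean of three experiments.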
# [3] = Inhibition of Class 1/2b HDAC in human Jurkat E6.1 cells using Boc-Lys-(Ac)-AMC as substrate by fluorogenic assay; format: cell-based; procedure, shortened: as §1
# [4] = Selectivity index, ratio of IC50 for Class 1/2b HDAC in human Jurkat E6.1 cells using Boc-Lys-(Ac)-AMC as substrate to IC50 for Class 2A HDAC4 in human Jurkat E6.1 cells using Boc-Lys-(TFA)-AMC as substrate by fluorogenic assay
# Procedure, shortened: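 Human Jurkat E6.1 cells were assayed with two fluorogenic substrates. Boc-Lys-(TFA)-AMC reports class IIa activity, mostly HDAC4 in this line, and Boc-Lys-(Ac)-AMC reports class I/IIb activity. IC50s are geometric means of three experiments.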
# [5] = Kinetic solubility of the compound; format: physicochemical; details: read-out: Kinetic_solubility
# [6] = Intrinsic Clearance in mouse liver microsomes; format: ADME, Microsome; details: read-out: CLH
# [7] = Efflux ratio of permeability from basolateral to apical over apical to basolateral side in dog MDCK-MDR1 cells relative to wild type MDCK cells; format: ADME, cell-based, Canis lupus familiaris
# [8] = target: T2, Protein deacetylase HDAC6 (Homo sapiens, UniProt Q9UBN7); assay: Inhibition of HDAC6 (unknown origin) expressed in human HEK-Freestyle cells using Boc-Lys(Ac) as substrate by fluorogenic assay; format: cell-based
# T2 sequence (Q9UBN7 whole entry): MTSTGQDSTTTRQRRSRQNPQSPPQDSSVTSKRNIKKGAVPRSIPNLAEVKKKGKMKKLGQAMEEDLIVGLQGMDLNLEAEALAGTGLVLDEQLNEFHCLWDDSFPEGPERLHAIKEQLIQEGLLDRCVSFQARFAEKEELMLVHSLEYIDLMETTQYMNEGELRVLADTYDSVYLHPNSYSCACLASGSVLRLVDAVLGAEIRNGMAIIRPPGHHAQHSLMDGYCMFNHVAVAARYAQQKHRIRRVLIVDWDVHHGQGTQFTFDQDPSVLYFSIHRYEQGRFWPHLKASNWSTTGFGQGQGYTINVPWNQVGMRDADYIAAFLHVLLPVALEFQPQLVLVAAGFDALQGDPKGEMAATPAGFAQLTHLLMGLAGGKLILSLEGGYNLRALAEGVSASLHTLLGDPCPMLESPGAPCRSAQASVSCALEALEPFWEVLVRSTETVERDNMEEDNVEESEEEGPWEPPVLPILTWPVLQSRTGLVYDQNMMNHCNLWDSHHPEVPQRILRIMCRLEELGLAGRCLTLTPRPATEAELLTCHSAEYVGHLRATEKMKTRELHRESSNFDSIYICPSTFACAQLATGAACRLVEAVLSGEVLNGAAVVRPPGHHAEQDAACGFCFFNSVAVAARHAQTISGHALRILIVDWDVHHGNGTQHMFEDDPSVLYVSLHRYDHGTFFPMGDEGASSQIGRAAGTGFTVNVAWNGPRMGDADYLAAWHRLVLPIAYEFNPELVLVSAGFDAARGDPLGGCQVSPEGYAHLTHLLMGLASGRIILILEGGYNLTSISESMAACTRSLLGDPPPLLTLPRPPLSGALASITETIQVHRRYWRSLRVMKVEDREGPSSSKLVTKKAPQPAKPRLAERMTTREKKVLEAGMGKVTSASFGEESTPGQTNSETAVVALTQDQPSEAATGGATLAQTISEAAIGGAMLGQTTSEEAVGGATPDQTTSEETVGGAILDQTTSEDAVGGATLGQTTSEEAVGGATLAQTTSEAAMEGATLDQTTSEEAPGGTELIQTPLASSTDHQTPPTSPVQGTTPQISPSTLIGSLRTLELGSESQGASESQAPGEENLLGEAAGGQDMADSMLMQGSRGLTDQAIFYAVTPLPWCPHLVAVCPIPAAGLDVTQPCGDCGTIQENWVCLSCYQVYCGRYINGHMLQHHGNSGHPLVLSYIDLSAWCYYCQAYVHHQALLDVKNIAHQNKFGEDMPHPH
# Procedure, shortened: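 HDAC6 was supplied as lysate of HEK cells overexpressing the enzyme. Activity was read with the class I/IIb-specific fluorogenic substrate Boc-Lys-(Ac)-AMC. IC50 is the geometric mean of three experiments.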
# [9] = Apparent permeability of the compound in dog MDCK-MDR1 cells; format: ADME, cell-based, Canis lupus familiaris
# Histone deacetylase 1 = Histone deacetylase 1 (Homo sapiens, UniProt Q13547); assay: Inhibition of HDAC1 (unknown origin) using Ac-Arg-Gly-Lys(Ac) as substrate by fluorogenic assay
# Chain of Histone deacetylase 1 (Q13547 whole entry): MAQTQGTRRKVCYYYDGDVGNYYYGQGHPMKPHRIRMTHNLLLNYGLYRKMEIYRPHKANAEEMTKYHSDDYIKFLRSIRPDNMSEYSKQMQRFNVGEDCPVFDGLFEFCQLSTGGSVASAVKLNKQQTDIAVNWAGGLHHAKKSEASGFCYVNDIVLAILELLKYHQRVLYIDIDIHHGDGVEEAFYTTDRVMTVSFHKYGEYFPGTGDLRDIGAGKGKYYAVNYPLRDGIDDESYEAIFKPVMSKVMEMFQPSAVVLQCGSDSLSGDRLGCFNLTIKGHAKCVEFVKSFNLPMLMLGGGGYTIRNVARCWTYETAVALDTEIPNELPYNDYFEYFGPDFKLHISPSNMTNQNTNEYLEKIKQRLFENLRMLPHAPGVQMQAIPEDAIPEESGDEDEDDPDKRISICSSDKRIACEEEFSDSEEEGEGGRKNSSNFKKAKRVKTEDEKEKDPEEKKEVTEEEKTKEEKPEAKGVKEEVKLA
# Histone deacetylase 2 = Histone deacetylase 2 (Homo sapiens, UniProt Q92769); assay: Inhibition of HDAC2 (unknown origin) using Ac-Arg-Gly-Lys(Ac) as substrate by fluorogenic assay
# Chain of Histone deacetylase 2 (Q92769 whole entry): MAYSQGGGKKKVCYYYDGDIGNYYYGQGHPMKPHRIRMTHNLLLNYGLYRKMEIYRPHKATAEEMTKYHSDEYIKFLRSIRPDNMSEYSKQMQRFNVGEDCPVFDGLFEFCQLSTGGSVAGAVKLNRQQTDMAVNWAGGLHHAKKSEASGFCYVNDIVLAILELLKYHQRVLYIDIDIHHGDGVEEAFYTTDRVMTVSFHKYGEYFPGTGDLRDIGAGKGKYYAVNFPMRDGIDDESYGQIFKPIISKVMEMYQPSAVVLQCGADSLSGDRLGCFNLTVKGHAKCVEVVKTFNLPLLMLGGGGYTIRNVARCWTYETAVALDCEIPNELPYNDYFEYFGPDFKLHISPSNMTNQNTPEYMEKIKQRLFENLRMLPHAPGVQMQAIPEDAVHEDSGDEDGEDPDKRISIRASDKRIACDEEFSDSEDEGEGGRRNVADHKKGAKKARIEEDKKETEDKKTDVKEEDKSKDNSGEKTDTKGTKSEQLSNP
# Histone deacetylase 8 = target: T3, Histone deacetylase 8 (Homo sapiens, UniProt Q9BY41); assay: Inhibition of HDAC8 (unknown origin) using Boc-Lys(TFA) as substrate by fluorogenic assay; procedure, shortened: as §2
# T3 sequence (Q9BY41 whole entry): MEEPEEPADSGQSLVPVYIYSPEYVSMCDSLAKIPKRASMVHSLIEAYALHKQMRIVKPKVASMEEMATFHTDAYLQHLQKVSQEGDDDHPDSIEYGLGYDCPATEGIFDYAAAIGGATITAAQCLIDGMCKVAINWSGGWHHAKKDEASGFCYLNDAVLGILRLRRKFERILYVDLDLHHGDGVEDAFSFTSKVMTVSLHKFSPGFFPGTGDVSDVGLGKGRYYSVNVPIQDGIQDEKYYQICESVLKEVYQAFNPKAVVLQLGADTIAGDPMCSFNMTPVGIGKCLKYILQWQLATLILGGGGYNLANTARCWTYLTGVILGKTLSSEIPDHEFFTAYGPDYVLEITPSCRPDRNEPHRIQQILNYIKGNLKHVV
# [10] = Chemical stability of the compound in DMSO-d6 measured for 9 days at room temperature by 1H-NMR spectroscopy; format: physicochemical; details: 216 h; time 9 day
# Histone deacetylase 9 = Histone deacetylase 9 (Homo sapiens, UniProt Q9UKV0); assay: Inhibition of HDAC9 (unknown origin) using Boc Lys(TFA) as substrate by fluorogenic assay; procedure, shortened: as §2
# Chain of Histone deacetylase 9 (Q9UKV0 whole entry): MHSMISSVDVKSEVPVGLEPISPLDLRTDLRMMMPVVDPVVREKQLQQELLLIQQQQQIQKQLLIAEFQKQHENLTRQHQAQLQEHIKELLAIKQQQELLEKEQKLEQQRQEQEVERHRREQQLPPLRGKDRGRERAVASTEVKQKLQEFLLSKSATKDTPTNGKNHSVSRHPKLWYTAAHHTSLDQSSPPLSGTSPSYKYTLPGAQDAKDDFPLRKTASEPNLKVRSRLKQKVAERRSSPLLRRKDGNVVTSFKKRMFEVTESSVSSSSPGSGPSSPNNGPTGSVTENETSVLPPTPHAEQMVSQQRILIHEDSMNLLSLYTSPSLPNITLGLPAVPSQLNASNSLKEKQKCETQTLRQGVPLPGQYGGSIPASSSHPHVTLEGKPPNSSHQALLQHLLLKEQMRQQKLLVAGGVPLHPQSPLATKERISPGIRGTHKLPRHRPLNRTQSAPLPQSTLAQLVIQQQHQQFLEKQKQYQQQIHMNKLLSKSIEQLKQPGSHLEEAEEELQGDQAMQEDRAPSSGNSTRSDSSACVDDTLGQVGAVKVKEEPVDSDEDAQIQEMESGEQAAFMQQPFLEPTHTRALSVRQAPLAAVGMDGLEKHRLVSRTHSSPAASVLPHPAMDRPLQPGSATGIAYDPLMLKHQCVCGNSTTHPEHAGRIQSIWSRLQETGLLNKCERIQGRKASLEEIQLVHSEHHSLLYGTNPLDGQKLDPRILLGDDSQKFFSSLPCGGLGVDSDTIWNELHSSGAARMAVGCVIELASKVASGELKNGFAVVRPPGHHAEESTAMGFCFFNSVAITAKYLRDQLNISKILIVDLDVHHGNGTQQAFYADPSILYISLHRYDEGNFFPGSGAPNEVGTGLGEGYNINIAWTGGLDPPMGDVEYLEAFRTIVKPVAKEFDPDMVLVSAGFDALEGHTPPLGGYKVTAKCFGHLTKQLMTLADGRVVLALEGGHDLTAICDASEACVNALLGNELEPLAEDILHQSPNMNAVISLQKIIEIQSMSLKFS
# Histone deacetylase 5 = Histone deacetylase 5 (Homo sapiens, UniProt Q9UQL6); assay: Inhibition of HDAC5 (unknown origin) using Boc Lys(TFA) as substrate by fluorogenic assay; procedure, shortened: as §2
# Chain of Histone deacetylase 5 (Q9UQL6 whole entry): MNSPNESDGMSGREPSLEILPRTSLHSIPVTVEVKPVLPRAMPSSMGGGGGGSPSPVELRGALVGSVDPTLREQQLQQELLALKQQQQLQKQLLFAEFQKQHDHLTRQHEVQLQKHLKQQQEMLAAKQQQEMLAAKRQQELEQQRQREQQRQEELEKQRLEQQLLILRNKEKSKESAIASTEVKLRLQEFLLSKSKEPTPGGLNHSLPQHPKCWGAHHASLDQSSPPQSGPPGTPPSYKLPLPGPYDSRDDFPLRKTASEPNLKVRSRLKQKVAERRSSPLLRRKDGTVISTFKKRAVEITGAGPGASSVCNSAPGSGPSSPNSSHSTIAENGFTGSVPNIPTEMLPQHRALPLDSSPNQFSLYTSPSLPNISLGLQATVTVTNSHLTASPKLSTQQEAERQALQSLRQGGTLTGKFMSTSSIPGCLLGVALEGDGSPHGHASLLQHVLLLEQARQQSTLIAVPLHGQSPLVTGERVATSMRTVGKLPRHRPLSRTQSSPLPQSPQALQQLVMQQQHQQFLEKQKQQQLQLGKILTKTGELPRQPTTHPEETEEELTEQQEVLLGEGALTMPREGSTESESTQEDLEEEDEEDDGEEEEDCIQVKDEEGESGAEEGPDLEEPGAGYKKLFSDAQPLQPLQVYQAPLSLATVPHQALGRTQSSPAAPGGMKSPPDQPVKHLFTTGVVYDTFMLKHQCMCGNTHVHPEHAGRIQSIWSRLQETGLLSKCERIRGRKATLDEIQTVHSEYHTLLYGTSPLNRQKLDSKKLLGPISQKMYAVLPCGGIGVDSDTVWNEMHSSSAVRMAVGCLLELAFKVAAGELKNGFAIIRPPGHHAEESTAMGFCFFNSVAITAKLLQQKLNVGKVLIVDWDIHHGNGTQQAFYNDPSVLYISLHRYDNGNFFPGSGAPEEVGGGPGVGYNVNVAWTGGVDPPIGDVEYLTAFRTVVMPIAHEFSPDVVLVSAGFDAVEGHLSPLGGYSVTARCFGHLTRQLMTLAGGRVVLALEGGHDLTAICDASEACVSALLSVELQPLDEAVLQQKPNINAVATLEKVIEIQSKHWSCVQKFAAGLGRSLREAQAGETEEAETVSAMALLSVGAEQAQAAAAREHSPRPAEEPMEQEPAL
# [11] = target: Histone deacetylase 3/Nuclear receptor corepressor 1 (HDAC3/NCoR1) (Homo sapiens); assay: Inhibition of HDAC3/NCOR1 (unknown origin) using Boc-Lys(Ac) as substrate by fluorogenic assay
# T1 sequence (P56524 whole entry): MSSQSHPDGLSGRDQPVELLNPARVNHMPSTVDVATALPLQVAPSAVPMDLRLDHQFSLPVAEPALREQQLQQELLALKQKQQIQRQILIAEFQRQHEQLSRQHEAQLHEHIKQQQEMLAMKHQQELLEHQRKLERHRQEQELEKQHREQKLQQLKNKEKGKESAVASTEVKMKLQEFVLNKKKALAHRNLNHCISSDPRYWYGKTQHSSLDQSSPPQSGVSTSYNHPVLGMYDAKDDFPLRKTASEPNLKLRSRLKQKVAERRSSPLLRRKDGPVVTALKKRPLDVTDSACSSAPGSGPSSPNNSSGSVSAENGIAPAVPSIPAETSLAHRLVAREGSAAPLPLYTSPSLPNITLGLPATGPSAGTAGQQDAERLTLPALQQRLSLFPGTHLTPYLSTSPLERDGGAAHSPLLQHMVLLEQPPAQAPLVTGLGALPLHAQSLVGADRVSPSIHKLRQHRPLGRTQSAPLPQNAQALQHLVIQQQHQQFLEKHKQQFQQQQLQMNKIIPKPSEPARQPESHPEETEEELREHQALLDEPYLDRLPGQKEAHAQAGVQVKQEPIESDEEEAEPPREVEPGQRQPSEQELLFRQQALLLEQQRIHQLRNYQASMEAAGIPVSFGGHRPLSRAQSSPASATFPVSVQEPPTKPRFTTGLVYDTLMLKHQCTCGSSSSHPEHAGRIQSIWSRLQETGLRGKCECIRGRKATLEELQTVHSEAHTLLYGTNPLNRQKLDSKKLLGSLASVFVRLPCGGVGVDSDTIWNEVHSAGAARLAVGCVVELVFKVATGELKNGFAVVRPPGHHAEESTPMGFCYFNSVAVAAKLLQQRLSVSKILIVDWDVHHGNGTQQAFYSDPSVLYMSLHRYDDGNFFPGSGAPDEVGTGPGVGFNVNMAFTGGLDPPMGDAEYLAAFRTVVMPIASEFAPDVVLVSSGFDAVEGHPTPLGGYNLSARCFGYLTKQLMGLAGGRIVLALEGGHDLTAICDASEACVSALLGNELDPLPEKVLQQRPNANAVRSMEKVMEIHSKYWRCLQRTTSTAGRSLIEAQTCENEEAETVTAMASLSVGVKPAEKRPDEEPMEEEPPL
Compound,pIC50 (Histone deacetylase 4 [1]),pIC50 (Histone deacetylase 4 [2]),pIC50 [3],Ratio IC50 [4],solubility kinetic [5],CLint scaled [6],Ratio [7],further results
CCCN(CCC)C[C@@H](C)NC(=O)c1ccc(-c2ncon2)cc1,< 4.30,< 4.30,–,–,–,–,–,–
C[C@@H](CN1CCCC1)NC(=O)c1ccc(-c2noc(C(F)(F)F)n2)cc1,6.14,7.30,4.37,59,–,–,–,–
C[C@H](CN1CCC[C@H]1C)NC(=O)c1ccc(-c2noc(C(F)(F)F)n2)cc1,6.22,7.15,4.85,–,178 µM,–,–,–
C[C@H](CN1CCCCCC1)NC(=O)c1ccc(-c2noc(C(F)(F)F)n2)cc1,7.52,8.00,5.77,57,–,128 mL/min/kg,1.2,–
CCCN(CCC)C[C@@H](C)NC(=O)c1ccc(-c2noc(C)n2)cc1,< 4.30,< 4.30,–,–,–,–,–,–
C[C@H](CN1CCC(F)(F)CC1)NC(=O)c1ccc(-c2noc(C(F)(F)F)n2)cc1,6.42,6.89,< 4.30,>132,25 µM,–,–,–
C[C@H](CN1CCC[C@@H](OC(F)F)C1)NC(=O)c1ccc(-c2noc(C(F)(F)F)n2)cc1,7.22,7.70,5.44,60,–,661 mL/min/kg,1.2,–
C[C@H](CN1CCCC(C)(C)C1)NC(=O)c1ccc(-c2noc(C(F)(F)F)n2)cc1,8.00,8.70,6.28,52,150 µM,1290 mL/min/kg,1,–
CCCN(CCC)C[C@@H](C)NC(=O)c1ccc(-c2nc(C(F)(F)F)no2)cc1,< 4.30,4.55,–,–,–,–,–,–
CCCN(CCC)C[C@@H](C)NC(=O)c1ccc(-c2noc(C(F)(F)F)n2)cc1,–,–,5.52,–,140 µM,834 mL/min/kg,–,pIC50 [8]: 5.19; Papp [9]: 54.1 ×10⁻⁶ cm/s; pIC50 (Histone deacetylase 1): 5.22; pIC50 (Histone deacetylase 2): 5.03; pIC50 (Histone deacetylase 8): 5.54; Stabilty [10]: Stable
CCCN(CCC)C[C@@H](C)NC(=O)c1ccc(-c2noc(C(F)F)n2)cc1,4.72,6.05,–,–,–,–,–,–
C[C@H](CN1CCC[C@H](OC(F)F)C1)NC(=O)c1ccc(-c2noc(C(F)(F)F)n2)cc1,8.00,8.52,5.82,150,51 µM,757 mL/min/kg,1.1,–
C[C@H](CN1CCC(F)CC1)NC(=O)c1ccc(-c2noc(C(F)(F)F)n2)cc1,7.00,7.52,4.99,103,–,214 mL/min/kg,1.2,–
O=C(NC1(CN2CCCC2)CC1)c1ccc(-c2noc(C(F)(F)F)n2)cc1,6.74,7.40,5.19,36,–,–,–,–
O=C(NCCN1CCCC1)c1ccc(-c2noc(C(F)(F)F)n2)cc1,6.60,7.52,5.43,–,169 µM,76 mL/min/kg,–,pIC50 [8]: 5.01; Papp [9]: 60.4 ×10⁻⁶ cm/s; pIC50 (Histone deacetylase 9): 7.15; pIC50 (Histone deacetylase 1): 4.89; pIC50 (Histone deacetylase 5): 7.05; pIC50 (Histone deacetylase 2): 4.59; pIC50 (Histone deacetylase 8): 5.55; pIC50 [11]: 5.29
C[C@H](CN1CCCC1)NC(=O)c1ccc(-c2noc(C(F)(F)F)n2)cc1,7.15,8.00,5.00,143,178 µM,65 mL/min/kg,2.2,–
CC(C)(CN1CCCC1)NC(=O)c1ccc(-c2noc(C(F)(F)F)n2)cc1,6.51,6.55,4.92,39,–,–,–,–
C[C@H](CN1CCC(F)(F)C1)NC(=O)c1ccc(-c2noc(C(F)(F)F)n2)cc1,5.89,6.64,< 4.30,>38,52 µM,–,–,–
C[C@H](CN1CCCCC1)NC(=O)c1ccc(-c2noc(C(F)(F)F)n2)cc1,7.15,–,5.05,129,157 µM,66 mL/min/kg,1.6,–
